We go through 20 compounds from ChEMBL document CHEMBL1268815, “Modulating the development of E. coli biofilms with 2-aminoimidazoles” (Bioorg Med Chem Lett, 2010).

For one data set, the system named is Acinetobacter baumannii. As to the kind of experiment: Effect on Acinetobacter baumannii biofilm formation at 400 uM after 24 hrs by crystal violet reporter assay relative to control. The class given is functional. As to conditions: read-out: INH; call rule not given here. The procedure, abridged: (§1)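 Initial single-concentration screen for effect on biofilm development. Bacteria were incubated statically with or without compound for 24 h. Medium and planktonic cells were removed and wells were water-washed. Attached biofilm was stained with crystal violet, washed, and the stain was solubilized in ethanol and read at A540. Results were expressed relative to untreated control as means of three experiments.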
(A reporter such as luciferase makes a cellular process visible.)

Data set [1] relates to Escherichia coli K-12. As to the kind of experiment: Effect on Escherichia coli K-12 ER2738 biofilm formation at 400 uM after 24 hrs by crystal violet reporter assay relative to control. The class given is functional. Conditions: ER2738, 24 h. The essentials: as §1
Data set [2] in a line: Toxicity in sheep RBC assessed as induction of hemolysis. The class given is cell-based, Ovis aries. Conditions: erythrocyte.
The subject of data set [3] is Escherichia coli K-12. As to the kind of experiment: Dispersion of preformed Escherichia coli K-12 ER2738 biofilm by crystal violet reporter assay relative to control.
In data set [4] the test system is Escherichia coli K-12. The data set is described as follows: Effect on Escherichia coli K-12 ER2738 biofilm formation by crystal violet reporter assay relative to control. The class given is functional, organism-based. The procedure, abridged: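 E. coli biofilm development was measured under static conditions by crystal violet reporter assay. Cultures were grown with or without compound for 24 h, then planktonic cells and medium were removed and wells were water-washed. Biofilm was stained with crystal violet, and the retained dye was ethanol-solubilized and quantified at A540 against untreated control.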

Molecules are shown by their SMILES. pEC50, pIC50: −log10 of the molar value.

As to `CCCCCCCCCCCCCCNC(=O)Cn1cc(CCCc2c[nH]c(N)n2)nn1`, the inhibition at 400 µM with Acinetobacter baumannii is 36.4%; with Escherichia coli K-12 [1], 57.8%.
Consider `Cl.Nc1nc(CCCc2cn(CC(=O)NCc3ccccc3)nn2)c[nH]1`, for which the inhibition at 400 µM in the data set with Acinetobacter baumannii is 19.5%. For the same compound, in data set [2], the Activity is more than 800 µM.
Take `Nc1nc(CCCc2cn(CC(=O)Nc3ccccc3)nn2)c[nH]1`: the inhibition at 400 µM is 23% in the data set on Acinetobacter baumannii and -142% with Escherichia coli K-12 [1].
For `CCCCCCNC(=O)Cn1cc(CCCc2c[nH]c(N)n2)nn1`, in that order: 31.4% and -30.3%.
Taken in the same sequence, the figures for `Nc1nc(CCCc2cn(CC(=O)NCCCc3ccccc3)nn2)c[nH]1` were 23.2% and -176%.
For `CC(C)NC(=O)Cn1cc(CCCc2c[nH]c(N)n2)nn1`, in that order: 13.6% and -127%.
Consider `Nc1nc(CCCc2cn(CC(=O)N3CCOCC3)nn2)c[nH]1`, for which the inhibition at 400 µM in the data set with Acinetobacter baumannii was 30.3%; in the data set with Escherichia coli K-12 [1], -183%.
Turning to `CCCCCCCCCCNC(=O)Cn1cc(CCCc2c[nH]c(N)n2)nn1.Cl`, the values for the inhibition at 400 µM in the data set on Acinetobacter baumannii and in the data set on Escherichia coli K-12 [1] were 28.3% and 90.8%, respectively. For the same compound, the pEC50 (as a rule, −log10 of the EC50, conventionally taken in molar units) in the data set on Escherichia coli K-12 [3] (Escherichia coli, ER2738, read-out: EC50) was 3.92. The Activity in data set [2] was determined as 487 µM. For the same compound, the pIC50 (commonly −log10 of the IC50, conventionally taken in molar units) with Escherichia coli K-12 [4] was 4.43.
In the case of `CC(C)(C)NC(=O)Cn1cc(CCCc2c[nH]c(N)n2)nn1`, the inhibition at 400 µM is 21.2% in the data set on Acinetobacter baumannii and 17.6% with Escherichia coli K-12 [1].
For `CCCCCCCCCCNC(=O)Cn1cc(CCCCCc2c[nH]c(N)n2)nn1`, in the data set with Escherichia coli K-12 [1], the inhibition at 400 µM worked out at 58.9%.
For `CCCCCCCCNC(=O)Cn1cc(CCCCCc2c[nH]c(N)n2)nn1.Cl`, the EC50 result with Escherichia coli K-12 [3] was “Not Active”. Further, in data set [2], the Activity worked out at 675 µM. The pIC50 in the data set on Escherichia coli K-12 [4] is 4.89.
`COc1ccc(NC(=O)Cn2cc(CCCc3c[nH]c(N)n3)nn2)cc1`: the inhibition at 400 µM in the data set with Escherichia coli K-12 [1] is -169%.
As for `Nc1nc(CCCc2cn(CC(=O)NC3CCCC3)nn2)c[nH]1`, the inhibition at 400 µM in the data set on Acinetobacter baumannii is 15.9%; in the data set with Escherichia coli K-12 [1], -47.8%.
For `Nc1nc(CCCc2cn(CC(=O)N3CCCC3)nn2)c[nH]1`, in that order: 6.2% and 2.6%.
Taken in the same sequence, the figures for `COc1ccc(CNC(=O)Cn2cc(CCCc3c[nH]c(N)n3)nn2)cc1` were 17.5% and -19.9%.
For the compound `Nc1nc(CCCCCc2cn(CC(=O)Nc3ccccc3)nn2)c[nH]1`, the inhibition at 400 µM in the data set with Escherichia coli K-12 [1] was -143%.
As for `Nc1nc(CCCc2cn(CC(=O)NCCc3ccccc3)nn2)c[nH]1`, the inhibition at 400 µM with Acinetobacter baumannii was 20.8%; in the data set on Escherichia coli K-12 [1], -41.8%.
Take `COc1ccc(CCNC(=O)Cn2cc(CCCc3c[nH]c(N)n3)nn2)cc1.Cl`: the inhibition at 400 µM in the data set on Acinetobacter baumannii turned out to be 8.5%. The Activity in data set [2] is more than 800 µM.
Turning to `Nc1nc(CCCc2cn(CC(=O)NC3CCCCC3)nn2)c[nH]1`, the inhibition at 400 µM with Escherichia coli K-12 [1] is -169%.
On the same count and under the same terms, with `Nc1nc(CCCCCc2cn(CC(=O)NCCc3ccccc3)nn2)c[nH]1` the figure was -174%.
